In ChEMBL document CHEMBL1938323, “Phenolic substances from Phagnalon rupestre protect against 2,4,6-trinitrochlorobenzene-induced contact hypersensitivity” (2011):
Calls of active or inactive are those of the source. The rule behind the calls is not given here.

Experiments:
[1] = organism: Mus musculus; assay: Antihypersensitivity activity against TNCB-induced contact hypersensitivity in BALB/c mouse ear assessed as decreased COX2 expression at 0.5 mg/ear after at 24 hrs by Western blotting relative to control; format: functional
[2] = organism: Mus musculus; assay: Antihypersensitivity activity against TNCB-induced contact hypersensitivity in BALB/c mouse ear assessed as decrease IL1-beta levels at 0.5 mg/ear measured at 72 hrs by ELISA relative to control; format: functional
Procedure, shortened: (§1)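 Acute CHS: female BALB/c mice challenged with 1% TNCB (10 μL/ear). Topical treatment at 30 min, 24 h and 48 h: compounds 0.5 mg/ear, dexamethasone 0.025 mg/ear. Ears collected at 24 and 72 h and homogenized. Cytokines measured by ELISA in triplicate and expressed as pg/mL. n ≥4 animals; Dunnett's test versus control.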

[3] = organism: Mus musculus; assay: Antihypersensitivity activity against TNCB-induced contact hypersensitivity in BALB/c mouse ear assessed as decrease IL2 levels at 0.5 mg/ear measured after 72 hrs by ELISA relative to 24 hrs; format: functional; procedure, shortened: as §1
[4] = system: RAW264.7; assay: Antiinflammatory activity in mouse RAW264.7 cells assessed as inhibition of LPS-induced MMP9 expression at 100 uM by Western blotting relative to control; format: functional
Procedure, shortened: (§2)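 RAW 264.7 cells were plated at 2×10^5 cells/mL and switched to DMEM with 0.5% FBS when subconfluent. They were pretreated 1 h with compound (25, 50, 100 μM) or PBS vehicle, then given LPS 1 μg/mL. Cells were lysed after 24 h. MMP-9 was measured by Western blot, normalized to β-actin, with % inhibition versus control. Three experiments.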

[5] = system: Mus musculus; assay: Antihypersensitivity against TNCB-induced contact hypersensitivity in BALB/c mouse ear assessed as inhibition of edema at 0.5 mg/ear applied […] after 30 mins, 24 hrs and 48 hrs of TNCB challenge measured after 24 hrs relative to control; format: functional
Procedure, shortened: (§3)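 Female BALB/c mice (7–9 weeks) challenged on each ear with 10 μL 1% TNCB in acetone six days after sensitization. Compounds given at 0.5 mg/ear in EtOH–H2O 8:2 at 30 min, 24 h and 48 h. Ear thickness measured by micrometer at 24 and 72 h. Edema is inflamed minus naive thickness; inhibition versus control. Dunnett's test.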

[6] = organism: Mus musculus; assay: Antihypersensitivity activity against TNCB-induced contact hypersensitivity in BALB/c mouse ear assessed as inhibition of MMP9 production at 0.5 mg/ear measured at 24 hrs by Western blot analysis relative to control; format: functional
[7] = system: RAW264.7; assay: Antiinflammatory activity in mouse RAW264.7 cells assessed as inhibition of LPS-induced MMP9 expression at 50 uM by Western blotting relative to control; format: functional; procedure, shortened: as §2
[8] = system: RAW264.7; assay: Antiinflammatory activity in mouse RAW264.7 cells assessed as inhibition of LPS-induced MMP9 expression by Western blotting; format: functional, cell-based; procedure, shortened: as §2
[9] = organism: Mus musculus; assay: Antihypersensitivity activity against TNCB-induced contact hypersensitivity in BALB/c mouse ear assessed as decreased COX2 expression at 0.5 mg/ear after at 72 hrs by Western blotting relative to control; format: functional
[10] = organism: Mus musculus; assay: Antihypersensitivity activity against TNCB-induced contact hypersensitivity in BALB/c mouse ear assessed as decrease IL1-beta levels at 0.5 mg/ear measured at 24 hrs by ELISA relative to control; format: functional; procedure, shortened: as §1
[11] = system: RAW264.7; assay: Antiinflammatory activity in mouse RAW264.7 cells assessed as inhibition of LPS-induced MMP9 expression at 25 uM by Western blotting relative to control; format: functional; procedure, shortened: as §2
[12] = organism: Mus musculus; assay: Antihypersensitivity activity against TNCB-induced contact hypersensitivity in BALB/c mouse ear assessed as decrease TNFalpha levels at 0.5 mg/ear measured at 24 hrs by ELISA relative to control; format: functional; procedure, shortened: as §1
[13] = organism: Mus musculus; assay: Antihypersensitivity activity against TNCB-induced contact hypersensitivity in BALB/c mouse ear assessed as decrease IL4 levels at 0.5 mg/ear measured after 24 to 72 hrs by ELISA; format: functional, organism-based; procedure, shortened: as §1
[14] = system: Mus musculus; assay: Antihypersensitivity against TNCB-induced contact hypersensitivity in BALB/c mouse ear assessed as inhibition of edema at 0.5 mg/ear applied tropically after 30 mins, 24 hrs and 48 hrs of TNCB challenge measured after 72 hrs relative to control; format: functional; procedure, shortened: as §3
[15] = organism: Mus musculus; assay: Antihypersensitivity activity against TNCB-induced acute contact hypersensitivity in BALB/c mouse ear assessed as inhibition of neutrophil infiltration by measuring MPO activity at 0.5 mg/ear measured after 72 hrs relative to control; format: functional
Procedure, shortened: (§4)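 Female BALB/c mice were challenged on both ears with 10 μL 1% TNCB in acetone. Test compounds (0.5 mg/ear in EtOH–H2O 8:2) or dexamethasone (0.025 mg/ear in acetone) were applied topically at 30 min, 24 h and 48 h. Ear tissue was taken at 24 or 72 h and homogenized in phosphate buffer with 0.5% HTAB. MPO was read by TMB/H2O2, 3 min at 37 °C, A630. n ≥5 ear samples.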

[16] = system: Mus musculus; assay: Antihypersensitivity activity against TNCB-induced atopic dermatitis in BALB/c mouse ear assessed as inhibition of ear thickness at 0.5 mg/ear applied topically three times per week 30 min TNCB post challenge measured on day 11 onwards; format: functional
Procedure, shortened: (§5)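 BALB/c mice sensitized with 10 μL 0.3% TNCB in acetone on both inner ears at day −7, then re-challenged at the same site three times per week over days 0–21. Ear thickness measured by digital micrometer. Edema is the difference between naive and inflamed ear thickness. Inhibition calculated relative to the control group.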

[17] = Inhibition of NF-kappaB activation
[18] = system: Mus musculus; assay: Antihypersensitivity activity against TNCB-induced atopic dermatitis in BALB/c mouse ear assessed as inhibition of ear thickness at 0.5 mg/ear applied topically three times per week 30 min TNCB post challenge measured on day 7 onwards; format: functional; procedure, shortened: as §5
[19] = organism: Mus musculus; assay: Antihypersensitivity activity against TNCB-induced acute contact hypersensitivity in BALB/c mouse ear assessed as inhibition of neutrophil infiltration by measuring MPO activity at 0.5 mg/ear measured after 24 hrs relative to control; format: functional; procedure, shortened: as §4
[20] = organism: Mus musculus; assay: Antihypersensitivity activity against TNCB-induced acute contact hypersensitivity in BALB/c mouse ear assessed as inhibition of neutrophil infiltration by measuring MPO activity at 0.5 mg/ear measured after 22 days of repeated application of TNCB relative to control; format: functional
Procedure, shortened: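 Repeated-challenge protocol in BALB/c mice: sensitized with 10 μL 0.3% TNCB in acetone on both inner ears at day −7, then 0.3% TNCB three times weekly over days 0–21. Ears were excised on day 22 and homogenized in 0.5% HTAB phosphate buffer. MPO was read by TMB/H2O2, 3 min at 37 °C, A630. n ≥5 ear samples.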

[21] = system: Mus musculus; assay: Antihypersensitivity against TNCB-induced contact hypersensitivity in BALB/c mouse ear assessed as inhibition of edema at 0.025 mg/ear applied […] after 30 mins, 24 hrs and 48 hrs of TNCB challenge measured after 72 hrs relative to control; format: functional
Procedure, shortened: (§6)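 Female BALB/c mice, 7–9 weeks old, were challenged with 10 μL 1% TNCB in acetone per ear. Dexamethasone (20 μL, in acetone) was applied topically to both ears at 30 min, 24 h and 48 h after challenge. Thickness was taken by digital micrometer at 24 h or 72 h; edema is inflamed minus naive ear, with inhibition relative to control. Reported as mean ± SEM, ≥6 animals, Dunnett's test.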

[22] = organism: Mus musculus; assay: Antihypersensitivity activity against TNCB-induced contact hypersensitivity in BALB/c mouse ear assessed as decreased COX2 expression at 0.025 mg/ear after at 24 hrs by Western blotting relative to control; format: functional
[23] = organism: Mus musculus; assay: Antihypersensitivity activity against TNCB-induced acute contact hypersensitivity in BALB/c mouse ear assessed as inhibition of neutrophil infiltration by measuring MPO activity at 0.025 mg/ear measured after 24 to 72 hrs relative to control; format: functional; procedure, shortened: as §4
[24] = organism: Mus musculus; assay: Antihypersensitivity activity against TNCB-induced contact hypersensitivity in BALB/c mouse ear assessed as inhibition of MMP9 production at 0.025 mg/ear measured at 24 hrs by ELISA relative to control
[25] = organism: Mus musculus; assay: Antihypersensitivity activity against TNCB-induced contact hypersensitivity in BALB/c mouse ear assessed as decrease cytokines levels at 0.025 mg/ear measured at 24 hrs by ELISA relative to control; format: functional; procedure, shortened: as §1
[26] = organism: Mus musculus; assay: Antihypersensitivity activity against TNCB-induced contact hypersensitivity in BALB/c mouse ear assessed as decreased COX2 expression at 0.025 mg/ear after at 72 hrs by Western blotting relative to control; format: functional
[27] = system: Mus musculus; assay: Antihypersensitivity activity against TNCB-induced atopic dermatitis in BALB/c mouse ear assessed as inhibition of ear thickness at 0.025 mg/ear applied topically three times per week 30 min TNCB post challenge measured up to 25 days; format: functional, organism-based; details: in the assay text read “up to 21 days” for “up to 25 days”; procedure, shortened: as §5
[28] = organism: Mus musculus; assay: Antihypersensitivity activity against TNCB-induced contact hypersensitivity in BALB/c mouse ear assessed as inhibition of MMP9 production at 0.025 mg/ear measured at 72 hrs by Western blot analysis relative to control; format: functional
[29] = system: Mus musculus; assay: Antihypersensitivity against TNCB-induced contact hypersensitivity in BALB/c mouse ear assessed as inhibition of edema at 0.025 mg/ear applied […] after 30 mins, 24 hrs and 48 hrs of TNCB challenge measured after 24 hrs relative to control; format: functional; procedure, shortened: as §6
[30] = organism: Mus musculus; assay: Antihypersensitivity activity against TNCB-induced acute contact hypersensitivity in BALB/c mouse ear assessed as inhibition of neutrophil infiltration by measuring MPO activity at 0.025 mg/ear measured after 22 days of repeated application of TNCB relative to control; format: functional
Procedure, shortened: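 Female BALB/c mice were sensitized with 10 μL 0.3% TNCB in acetone on both inner ear surfaces, then painted with 0.3% TNCB three times weekly through days 0–21. On day 22 ears were homogenized in 50 mM PBS with 0.5% HTAB. Supernatant was read with H2O2 and tetramethylbenzidine, 3 min at 37 °C, acid-stopped, A630. Reported as mean ± SEM of ≥5 ear samples.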

| Compound | inhibition (INH) [1] [%] | inhibition (INH) [2] [%] | fold change (FC) [3] | inhibition at 100 µM [4] [%] | inhibition (INH) [5] [%] | inhibition (INH) [6] [%] | inhibition at 50 µM [7] [%] | inhibition [8] | inhibition (INH) [9] [%] | inhibition (INH) [10] [%] | inhibition at 25 µM [11] [%] | inhibition (INH) [12] [%] | inhibition [13] | other results |
| --- | --- | --- | --- | --- | --- | --- | --- | --- | --- | --- | --- | --- | --- | --- |
| COC(=O)[C@]1(O)C[C@@H](OC(=O)/C=C/c2ccc(O)c(O)c2)[C@@H](O)[C@H](OC(=O)/C=C/c2ccc(O)c(O)c2)C1 | 49 | 60 | 2 | 90 | 45 | 41 | 85 | Dose-dependent effect | 29 | >50 | 26 | 39 | inactive | – |
| CC(C)=CCc1cc(O)ccc1O[C@@H]1O[C@H](CO)[C@@H](O)[C@H](O)[C@H]1O | – | 60 | 2 | 86 | 53 | – | 72 | Dose-dependent effect | – | >50 | 10 | – | inactive | inhibition (INH) [14]: 50%; inhibition (INH) [15]: 43%; inhibition (INH) [16]: 30% |
| O=C(O[C@@H]1Cc2c(O)cc(O)cc2O[C@@H]1c1cc(O)c(O)c(O)c1)c1cc(O)c(O)c(O)c1 [EPIGALOCATECHIN GALLATE] | – | – | – | 90 | – | – | 75 | – | – | – | 70 | – | – | – |
| O=C(/C=C/c1ccc(O)c(O)c1)O[C@@H]1C[C@](O)(C(=O)O)C[C@@H](OC(=O)/C=C/c2ccc(O)c(O)c2)[C@H]1O (relative stereo) | 44 | – | 2 | 97 | 50 | 66 | 42 | Dose-dependent effect | 20 | >50 | 20 | 53 | inactive | inhibition [17]: Active; inhibition (INH) [18]: > 40%; inhibition (INH) [19]: 20%; inhibition (INH) [20]: 44% |
| C[C@@H]1C[C@H]2[C@@H]3CCC4=CC(=O)C=C[C@]4(C)[C@@]3(F)[C@@H](O)C[C@]2(C)[C@@]1(O)C(=O)CO [DEXAMETHASONE] | – | – | – | – | – | – | – | – | – | – | – | – | – | inhibition (INH) [21]: 83%; inhibition (INH) [22]: 48%; inhibition (INH) [23]: 65%; inhibition (INH) [24]: 81%; inhibition (INH) [25]: 50%; inhibition (INH) [26]: 43%; inhibition [27]: Active; inhibition (INH) [28]: 69%; inhibition (INH) [29]: 78%; inhibition (INH) [30]: 78% |
